Results of several laboratories.
Each line is one published result; the experiments were not run side by side.
Target: Casein kinase I isoform gamma-2 (CSNK1G2, Homo sapiens, UniProt P78368)

SMILES | effect on | technique | concentration | remaining binding [%]
Cn1nc(C(F)(F)F)cc1-c1cnc(N2CCc3cc(S(=O)(=O)Nc4c(F)cc(Cl)cc4F)cc(N4CCCC4=O)c32)nc1 | cell-free assay | competition with immobilised ligand | 1 µM | 100
N[C@@H]1CCN(c2nccc(-c3cnn4ncccc34)n2)C1 | binding |  | 1 µM | 82
COc1cnc(Nc2cccc(S(N)(=O)=O)c2)nc1N1CCN(c2ccccc2)C(=O)C1 | binding | competition with immobilised ligand | 1 µM | 96
C[C@@H]1CCN(c2nccc(-c3cnn4ncccc34)n2)C1 | binding |  | 1 µM | 62
Nc1ncc2c(n1)-c1c([nH]c3ccc(C#CC4CC4)cc13)CCCC2 | binding | competition with immobilised ligand | 1 µM | 100
CN(C)c1ncc(F)c(-c2cnn3ncccc23)n1 | binding |  | 1 µM | 90
O=C(NCCCN1CCOCC1)c1ccc(Nc2nccc(-c3cc4ccccc4s3)n2)cc1 | binding | competition with immobilised ligand | 1 µM | 100
N#CC1(c2ccccn2)CCN(Cc2cc(C(=O)N3CCCC3)c(=O)n3ccccc23)CC1 | cell-free assay | competition with immobilised ligand | 1 µM | 76
O=C(NCCCN1CCOCC1)c1ccc(Nc2ncc(Cl)c(-c3ccc(Cl)s3)n2)cc1 | binding | competition with immobilised ligand | 1 µM | 100
CN([C@@H]1CCc2c(CC(=O)O)c3cc(S(C)(=O)=O)ccc3n2C1)S(=O)(=O)c1ccc(F)cc1 | cell-free assay | competition with immobilised ligand | 1 µM | 100
COc1ccnn2ncc(-c3ccnc(N(C)C)n3)c12 | binding |  | 1 µM | 81
CNCc1ccccc1-c1csc([C@@H](C)Nc2nc(C)nc3cc(OC)c(OC)cc23)c1 | cell-free assay | competition with immobilised ligand | 1 µM | 98
O=C(NCC1CCOCC1)c1n[nH]cc1NC(=O)c1c(F)cccc1F | binding | competition with immobilised ligand | 1 µM | 83
COc1ncc2cc3ccccc3nc2c1C#N | cell-free assay | competition with immobilised ligand | 5 µM | 98
CN([C@@H]1CCc2c(CC(=O)O)c3ccccc3n2C1)S(=O)(=O)c1ccc(F)cc1 | cell-free assay | competition with immobilised ligand | 1 µM | 100
c1cncc(-c2cccc(Nc3nccc(NC4CCCCC4)n3)c2)c1 | binding | competition with immobilised ligand | 10 µM | 80
Cc1cnn2ncc(-c3ccnc(N(C)C)n3)c2c1 | binding |  | 1 µM | 100
O=C(c1ccc(Nc2nccc(-c3cc4ccccc4s3)n2)cc1)N1CCC(N2CCCC2)CC1 | binding | competition with immobilised ligand | 1 µM | 94
CC1=C(C#N)C(c2ccc3c(c2)c(NC(=O)c2ccccc2C)nn3C)C(C#N)=C(C)N1 | cell-free assay | competition with immobilised ligand | 1 µM | 95
CC1CCCN1c1nccc(-c2cnn3ncccc23)n1 (centres unmarked) | binding |  | 1 µM | 77
